Measurements taken from ChEMBL document CHEMBL1157349, “2-Substituted piperazine-derived imidazole carboxamides as potent and selective CCK1R agonists for the treatment of obesity” (Bioorg Med Chem Lett, 2008).

Columns and labels:
[1] = target: T1, Cholecystokinin receptor type A (Homo sapiens, UniProt P32238); experiment: Inhibition of human CCK1 receptor
T1 sequence (P32238 whole entry): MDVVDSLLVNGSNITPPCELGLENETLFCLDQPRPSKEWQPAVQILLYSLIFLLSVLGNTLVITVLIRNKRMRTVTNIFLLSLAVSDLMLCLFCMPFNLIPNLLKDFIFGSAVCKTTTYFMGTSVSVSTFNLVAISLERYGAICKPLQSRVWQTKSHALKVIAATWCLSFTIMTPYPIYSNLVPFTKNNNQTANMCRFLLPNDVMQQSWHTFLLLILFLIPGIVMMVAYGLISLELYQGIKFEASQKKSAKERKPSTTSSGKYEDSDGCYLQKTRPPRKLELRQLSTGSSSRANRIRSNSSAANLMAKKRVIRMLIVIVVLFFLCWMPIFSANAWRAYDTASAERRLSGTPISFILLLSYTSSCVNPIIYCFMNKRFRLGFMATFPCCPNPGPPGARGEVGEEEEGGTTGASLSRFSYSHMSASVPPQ

[2] = target: T2, Cholecystokinin receptor type A (Homo sapiens) (UniProt P32238); experiment: Agonist activity at human CCK1 receptor relative to cholecystokinin 8; format: functional
T2 sequence (whole entry): T1 sequence (P32238 whole entry)

[3] = target: T1, Cholecystokinin receptor type A; experiment: Agonist activity at human CCK1 receptor; format: functional
Procedure, shortened: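 Human CCK1 receptor agonism measured in a CCK_IP3 functional assay with NFAT read-out. Values are means of ≥3 experiments, with standard deviations <75% of the average.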

Mus musculus [4] = experiment: Oral bioavailability in mouse at 10 mg/kg; format: ADME, organism-based; details: in vivo
Mus musculus [5] = experiment: Suppression of 18 hrs overnight food intake in mouse at 0.3 mg/kg, po relative to control; format: functional
Procedure, shortened: (§1)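 Lean mice were dosed orally in 10% Tw80 in water. Overnight food intake was measured and expressed relative to vehicle-dosed mice.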

[6] = Cmax in mouse at 10 mg/kg, po; format: ADME, organism-based; set-up: dose 10 mg/kg, route oral; details: in vivo
[7] = Tmax in mouse at 1 mg/kg, iv and 10 mg/kg, po; format: ADME, organism-based; details: in vivo
Mus musculus [8] = species on record: Mus musculus; experiment: Gastrointestinal toxicity in wild type mouse; format: organism-based; details: in vivo
[9] = Volume of distribution in mouse at 1 mg/kg, iv and 10 mg/kg, po; format: ADME, organism-based; details: in vivo
[10] = target: T3, Cholecystokinin receptor type A (Mus musculus, UniProt O08786); experiment: Agonist activity at mouse CCK1 receptor; format: functional
T3 sequence (O08786 whole entry): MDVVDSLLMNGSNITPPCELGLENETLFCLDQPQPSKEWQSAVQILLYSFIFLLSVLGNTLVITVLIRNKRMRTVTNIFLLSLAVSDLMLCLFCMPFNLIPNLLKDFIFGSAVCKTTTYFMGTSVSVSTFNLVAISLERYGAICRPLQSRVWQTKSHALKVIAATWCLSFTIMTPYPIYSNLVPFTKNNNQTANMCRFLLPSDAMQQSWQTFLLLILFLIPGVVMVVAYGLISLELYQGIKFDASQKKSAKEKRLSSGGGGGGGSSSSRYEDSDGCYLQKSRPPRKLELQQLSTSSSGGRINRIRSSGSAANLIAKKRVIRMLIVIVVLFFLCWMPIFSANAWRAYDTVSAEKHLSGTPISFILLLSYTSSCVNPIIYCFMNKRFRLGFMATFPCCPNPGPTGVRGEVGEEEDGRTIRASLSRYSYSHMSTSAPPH
Procedure, shortened: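 Mouse CCK1 receptor agonism measured in a CCK_IP3 functional assay in K1 cells. Values are means of ≥3 experiments, with standard deviations <75% of the average.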

[11] = Half life in mouse at 1 mg/kg, iv and 10 mg/kg, po; format: ADME, organism-based; details: in vivo
Mus musculus [12] = experiment: Suppression of 18 hrs overnight food intake in mouse at 3 mg/kg, po relative to control; format: functional; procedure, shortened: as §1
Mus musculus [13] = experiment: AUC in mouse at 10 mg/kg, po; format: ADME, organism-based, Plasma; set-up: dose 10 mg/kg, route oral; details: in vivo
[14] = target: T4, Cholecystokinin receptor type A (Mus musculus) (UniProt O08786); experiment: Agonist activity at mouse CCK1 receptor relative to cholecystokinin 8; format: functional
T4 sequence (whole entry): T3 sequence (O08786 whole entry)

Mus musculus [15] = species on record: Mus musculus; experiment: Gastrointestinal toxicity in CCK1 receptor deficient mouse; format: organism-based; details: in vivo
Mus musculus [16] = experiment: Suppression of 48 hrs overnight food intake in wild type mouse at 3 mg/kg, po relative to control; format: functional
Procedure, shortened: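 Wild-type and CCK1R^-/- mice received an oral dose of 3 mpk. Food intake was measured at 18 h and 48 h and compared with vehicle.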

SMILES	IC50 [1]	Activity [2]	EC50 [3]	other results
CCOc1cccc(-n2cc(C(=O)N3CCN(c4cnc5ccccc5c4)C[C@H]3CNC(C)=O)nc2-c2ccc(C)cc2)c1	0.39 nM	104%	0.097 nM	–
CCOc1cccc(-n2cc(C(=O)N3CCN(c4cc(C(=O)O)c5ccccc5c4)C[C@@H]3COCC(=O)O)nc2-c2ccc(C)cc2)c1	0.14 nM	85%	0.097 nM	–
CCOc1cccc(-n2cc(C(=O)N3CCN(c4cnc5ccccc5c4)C[C@@H]3C(=O)NC(C)C)nc2-c2ccc(C)cc2)c1	0.21 nM	87%	0.18 nM	–
CCOc1cccc(-n2cc(C(=O)N3CCN(c4cnc5ccccc5c4)C[C@@H]3CNS(C)(=O)=O)nc2-c2ccc(C)cc2)c1	0.43 nM	100%	0.21 nM	–
CCOc1cccc(-n2cc(C(=O)N3CCN(c4cnc5ccccc5c4)C[C@@H]3CNC(C)=O)nc2-c2ccc(C)cc2)c1	0.25 nM	91%	0.1 nM	–
CCOc1cccc(-n2cc(C(=O)N3CCN(c4cnc5ccccc5c4)C[C@H]3CNS(C)(=O)=O)nc2-c2ccc(C)cc2)c1	0.73 nM	117%	0.46 nM	–
CCOc1cccc(-n2cc(C(=O)N3CCN(c4cc(C(=O)O)c5ccccc5c4)C[C@@H]3CNS(C)(=O)=O)nc2-c2ccc(C)cc2)c1	0.12 nM	72%	0.095 nM	–
CCOc1cccc(-n2cc(C(=O)N3CCN(c4cnc5ccccc5c4)C[C@H]3COC(C)=O)nc2-c2ccc(C)cc2)c1	0.47 nM	118%	0.77 nM	–
CCOc1cccc(-n2cc(C(=O)N3CCN(c4cnc5ccccc5c4)C[C@@H]3COC(C)=O)nc2-c2ccc(C)cc2)c1	0.24 nM	104%	0.25 nM	–
CCOc1cccc(-n2cc(C(=O)N3CCN(c4cnc5ccccc5c4)C[C@H]3C(=O)NC(C)C)nc2-c2ccc(C)cc2)c1	0.24 nM	102%	0.14 nM	–
CCOc1cccc(-n2cc(C(=O)N3CCN(c4cc(C(=O)O)c5ccccc5c4)C[C@@H]3C(=O)NC(C)C)nc2-c2ccc(C)cc2)c1	0.11 nM	94%	0.082 nM	–
CCOc1cccc(-n2cc(C(=O)N3CCN(c4cc(C(=O)O)c5ccccc5c4)CC3)nc2-c2ccc(C)cc2)c1	–	–	–	Activity (Mus musculus [5]): 18%; Tmax [7]: 6.7 h; Activity (Mus musculus [12]): 82%; AUC (Mus musculus [13]): 0.39 µM·h; Activity [14]: 103%
CCOc1cccc(-n2cc(C(=O)N3CCN(c4cnc5ccccc5c4)C[C@@H]3CNC(=O)NC)nc2-c2ccc(C)cc2)c1	0.56 nM	70%	0.16 nM	–

Continued, in another order:

IC50 [1]	Activity [2]	EC50 [3]	SMILES	other results
0.067 nM	97%	0.1 nM	CCOc1cccc(-n2cc(C(=O)N3CCN(c4cc(C(=O)O)c5ccccc5c4)C[C@H]3CNS(C)(=O)=O)nc2-c2ccc(C)cc2F)c1	–
0.01 nM	94%	0.071 nM	CCOc1cccc(-n2cc(C(=O)N3CCN(c4cc(C(=O)O)c5ccccc5c4)C[C@H]3C(=O)NC(C)C)nc2-c2ccc(C)cc2F)c1	F (Mus musculus [4]): 4%; Activity (Mus musculus [5]): 32%; Cmax [6]: 180 nM; Tmax [7]: 8 h; Activity (Mus musculus [8]): Toxic; Vd [9]: 0.42 L/kg; EC50 [10]: 0.034 nM; half-life [11]: 2.3 h; Activity (Mus musculus [12]): 92%; AUC (Mus musculus [13]): 0.1 µM·h; Activity [14]: 94%; Activity (Mus musculus [15]): Non-toxic; Activity (Mus musculus [16]): 85%
0.04 nM	–	0.055 nM	CCOc1cccc(-n2cc(C(=O)N3CCN(c4cc(C(=O)O)c5ccccc5c4)CC3)nc2-c2ccc(C)cc2F)c1	Activity (Mus musculus [5]): 13%; Tmax [7]: 0.6 h; Activity (Mus musculus [12]): 86%; AUC (Mus musculus [13]): 0.61 µM·h; Activity [14]: 56%
0.018 nM	82%	0.089 nM	CCOc1cccc(-n2cc(C(=O)N3CCN(c4cnc5ccccc5c4)C[C@H]3C(=O)NCC(=O)O)nc2-c2ccc(C)cc2)c1	EC50 [10]: 0.11 nM; Activity [14]: 99%
0.097 nM	90%	0.074 nM	CCOc1cccc(-n2cc(C(=O)N3CCN(c4cc(C(=O)O)c5ccccc5c4)C[C@H]3CNC(=O)NC)nc2-c2ccc(C)cc2F)c1	–
0.058 nM	70%	0.033 nM	CCOc1cccc(-n2cc(C(=O)N3CCN(c4cc(C(=O)O)c5ccccc5c4)C[C@H]3CNC(C)=O)nc2-c2ccc(C)cc2F)c1	EC50 [10]: 0.13 nM; Activity (Mus musculus [12]): 18%; Activity [14]: 77%
0.08 nM	67%	0.04 nM	CCOc1cccc(-n2cc(C(=O)N3CCN(c4cc(C(=O)O)c5ccccc5c4)C[C@@H]3CNC(C)=O)nc2-c2ccc(C)cc2)c1	–
0.041 nM	106%	0.034 nM	CCOc1cccc(-n2cc(C(=O)N3CCN(c4cc(C(=O)O)c5ccccc5c4)C[C@H]3COCC(=O)O)nc2-c2ccc(C)cc2F)c1	–
0.039 nM	96%	0.097 nM	CCOc1cccc(-n2cc(C(=O)N3CCN(c4cnc5ccccc5c4)C[C@@H]3COCC(=O)O)nc2-c2ccc(C)cc2)c1	EC50 [10]: 0.5 nM; Activity [14]: 84%
0.016 nM	103%	0.053 nM	CCOc1cccc(-n2cc(C(=O)N3CCN(c4cc(C(=O)O)c5ccccc5c4)C[C@H]3C(=O)NC(C)C)nc2-c2ccc(C)cc2)c1	F (Mus musculus [4]): 11%; Activity (Mus musculus [5]): 19%; Cmax [6]: 180 nM; Tmax [7]: 5.5 h; Vd [9]: 3.7 L/kg; EC50 [10]: 0.11 nM; half-life [11]: 2.5 h; Activity (Mus musculus [12]): 45%; AUC (Mus musculus [13]): 0.15 µM·h; Activity [14]: 110%
0.08 nM	74%	0.13 nM	CCOc1cccc(-n2cc(C(=O)N3CCN(c4cc(C(=O)O)c5ccccc5c4)C[C@@H]3CNC(=O)NC)nc2-c2ccc(C)cc2)c1	–
0.052 nM	93%	0.065 nM	CCOc1cccc(-n2cc(C(=O)N3CCN(c4cnc5ccccc5c4)C[C@H]3COCC(=O)O)nc2-c2ccc(C)cc2)c1	–
